Compound activity: PubChem BioAssay, The Scripps Research Institute Molecular Screening Center
OX1R antag-1 – OX1R (HCRTR1) antagonists, primary screen, fluorescence, CHO/OX1R cells, Fluo-8 calcium, orexin A; 0.43% of 330,000 active; inhibition, % at 5 µM; Fluo-8 calcium fluorescence; Orexin/Hypocretin receptor type 1 (Homo sapiens), O43613;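 active = inhibition above its plate's threshold, mean inhibition of all tested compounds on the plate plus 3 SD, cut at about 37% in these data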;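 also: 0% = orexin A challenge wells and 100% = SB-334867-A antagonist wells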
CHO parental Ca – ATP-evoked calcium signal inhibitors, parental CHO, primary screen, counter-screen for OX1R antagonist project, cell-based, fluorescence, Fluo-8 calcium dye. parental CHO-K1, ATP-induced calcium, Fluo-8 fluorescence. inhibition, % at 5.6 µM. 0.63% of 330,000 active. AID 463079, 2010;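 active = inhibition above that plate's mean sample inhibition plus 3 SD, cut at about 26% in these data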;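 also: 0% = ATP-challenged DMSO wells and 100% = DMSO wells without ATP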
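Test system: parental CHO cells; detection: calcium-sensitive Fluo-8 fluorescence; evaluation: percent inhibition of calcium signal; also added: ATP as calcium-mobilizing challenge; repeats: one well per compound; control set: ATP-challenged DMSO wells low, unchallenged DMSO wells high; compound: single nominal dose of 5.6 µM per compound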
GalR3 antag – GalR3 antagonists in HEK293 cells, primary screen, cell-based, fluorescence readout; Galanin receptor type 3 (Homo sapiens), O60755; HEK293 GalR3-CNG cAMP membrane potential fluorescence; galR3 body fused to GalR1 C-terminus; inhibition, % at 3 µM; 0.44% of 360,000 active; AID 651719, 2012;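 active = inhibition above the screen-wide average plus 3 SD, cut at about 13% in these data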;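 also: forskolin and galanin both at EC90 stimulate the cells; cAMP rise reported by CNG channel membrane potential dye signal; 0% = forskolin plus galanin with DMSO and 100% = forskolin alone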
Target sequence (O60755 1-299 limits assumed): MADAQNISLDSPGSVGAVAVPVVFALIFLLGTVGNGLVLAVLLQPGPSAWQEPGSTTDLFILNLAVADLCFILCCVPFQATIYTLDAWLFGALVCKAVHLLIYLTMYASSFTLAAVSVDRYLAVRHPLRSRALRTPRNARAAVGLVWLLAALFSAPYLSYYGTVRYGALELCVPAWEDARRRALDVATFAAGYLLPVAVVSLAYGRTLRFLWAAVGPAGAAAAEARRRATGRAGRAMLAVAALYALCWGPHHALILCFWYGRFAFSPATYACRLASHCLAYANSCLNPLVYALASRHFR
OX1R antag-2 – antagonists of human orexin 1 receptor (OX1R) | Orexin/Hypocretin receptor type 1 (Homo sapiens), O43613 | OX1R-expressing cells, FRET antagonist read-out | inhibition, % at 6.6 µM | 1.8% of 330,000 active | AID 485270, 2010; in the data active = inhibition mostly above about 38%, no sharp cut-off; inactive = mostly below about 40%;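 also: 0% = agonist challenge alone and 100% = reference antagonist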
GPR7 antagonist – GPR7 receptor antagonists, primary screen, cell-based, fluorescence, single concentration | Neuropeptides B/W receptor type 1 (Homo sapiens), P48145 | 1.1% of 290,000 active | GPR7-expressing cells, fluorescence antagonist assay | inhibition, % at 4.4 µM | AID 1861, 2009; in the data active = inhibition above about 16%, passing the limit was not always enough;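 also: cells stimulated with the agonist NPW; 0% = agonist with vehicle and 100% = vehicle without agonist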
Target sequence (P48145 whole entry, looked up): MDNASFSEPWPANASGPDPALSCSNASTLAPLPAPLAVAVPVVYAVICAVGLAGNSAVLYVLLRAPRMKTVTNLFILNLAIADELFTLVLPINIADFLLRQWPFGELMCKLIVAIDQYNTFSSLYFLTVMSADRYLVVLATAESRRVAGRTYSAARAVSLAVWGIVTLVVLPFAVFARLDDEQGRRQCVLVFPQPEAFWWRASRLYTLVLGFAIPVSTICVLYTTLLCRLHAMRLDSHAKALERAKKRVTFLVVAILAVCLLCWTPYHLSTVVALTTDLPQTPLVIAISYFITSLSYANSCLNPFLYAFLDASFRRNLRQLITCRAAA
An asterisk follows results filed as active; . = no result given. In the library only some 3.1% were active in any assay of this set; here they are far more common.

SMILES	OX1R antag-1	CHO parental Ca	GalR3 antag	OX1R antag-2	GPR7 antagonist
COC(=O)c1ccc(CSc2nnc(NC(C)C)s2)o1	-27.5	-2.9	-7.0	11.2	-3.7
NS(=O)(=O)c1cc(C(=O)N=Nc2c(O)[nH]c3ccccc23)ccc1Cl	-2.8	-7.7	-6.2	41.1	10.4
O=C(CSc1nc(Cc2ccccc2)nc2ccccc12)c1ccc2c(c1)OCCO2	-21.7	-0.1	-8.3	41.4*	-1.2
O=[N+]([O-])c1ccc(S(=O)(=O)NCCc2ccncc2)cc1	-15.6	-4.3	-5.4	42.9*	-9.4
O=C1NC(=O)C(CC(=O)N(Cc2ccco2)C2(C(=O)NC3CCCC3)CCCCC2)N1 (stereo not given)	-4.9	-9.4	-3.8	14.8	10.9
CCOC(=O)C1CCN(c2nc(-c3ccccc3)nc3c2oc2ccccc23)CC1	-31.0	-10.8	-0.2	19.5	-4.1
CCc1nc(SCC(=O)c2ccc3c(c2)OCCO3)c2ccccc2n1	4.9	-27.2	-3.7	57.7*	-4.0
Cc1ccc(C)n1-n1cnc2sc(-c3ccccc3)cc2c1=O	-19.8	-26.4	-5.7	18.7	-1.9
Cc1ccsc1C(=O)OCC(=O)N1CCN(c2ccccc2)CC1	-15.1	-12.6	-5.9	12.8	.
COCCn1c(SCC(=O)Nc2ccc3c(c2)OCCO3)nnc1-c1ccncc1	0.8	-8.0	-0.6	18.9	.
O=C(CSc1ccccc1)NC1=NCCS1	-17.2	0.5	-3.1	11.2	-16.6
COc1ccc(C(=O)CSc2nnc(-c3cccnc3)n2Cc2ccco2)cc1	-30.8	-5.5	-1.4	23.8	-12.3
O=C(/C=C/c1ccc(N2CCC(c3ccccc3)=N2)cc1)c1ccccc1	79.5*	73.1*	-8.8	7.5	-17.0
COC(=O)c1ccccc1NC(=O)c1ccc2c(c1)OCCCO2	-4.8	-15.7	-3.0	59.2*	-13.3
O=C(NNC(=O)c1cc2ccccc2oc1=O)c1ccccc1[N+](=O)[O-]	-11.3	-4.2	-2.5	76.5*	-7.6
N#Cc1c(-c2ccccc2)nc(SCC(=O)N2c3ccccc3Sc3ccccc32)[nH]c1=O	-15.1	-4.7	0.7	76.0*	-8.3
CNc1cncc(-c2ccc(CN(C)C)cc2)n1	.	.	-6.6	.	.
COCc1c(C(=O)OCc2nc(N)nc(Nc3ccccc3C)n2)oc2ccccc12	16.2	-25.3	-4.0	46.6*	1.0
CCN(CC)c1ccc2c(c1)CCCN2	-21.9	-3.9	.	85.1*	-5.1
COC(=O)CNC(=O)COC(=O)/C=C/c1cccs1	-0.5	-9.5	-3.4	17.2	0.4
CCOC(=O)C1(CC2CCCCO2)CCN(Cc2nccn2-c2ccc(OC)cc2)CC1 (stereo not given)	-31.3	-1.6	-7.6	24.2	-0.3
CCCCNc1c(-c2cccc(SC3CCCCC3)c2)nc2ccc(Cl)cn12	-35.6	-40.0	1.9	29.3	.
Cc1ccc(OCCOC(=O)C2CCN(S(=O)(=O)c3ccc(C)c(C)c3)CC2)cc1	-4.6	29.1*	-2.5	16.4	.
COc1ccc(S(=O)(=O)N(C)C[C@H]2Oc3ncc(Br)cc3C(=O)N([C@@H](C)CO)C[C@@H]2C)cc1	.	.	-5.7	.	.
O=C(OCCNc1nc(-c2ccccc2)nc2ccccc12)c1cccnc1	-20.8	-5.4	-5.1	47.5*	-8.2
SMILES	OX1R antag-1	CHO parental Ca	GalR3 antag	OX1R antag-2	GPR7 antagonist
COc1ccc(Nc2ccc(N3C(=O)CC(C)C3=O)cc2[N+](=O)[O-])cc1OC (stereo not given)	-23.8	-15.1	-5.8	40.1*	-6.4
CCOc1ccc(NC(=O)CCS(=O)(=O)c2ccc(C)cc2)cc1	-31.6	-25.2	-5.5	7.3	-15.3
CN(C)c1ccc(S(=O)(=O)N2CCCCC2)cc1NC(=O)COc1ccccc1F	10.3	71.2*	-5.2	6.8	-15.7
COC(=O)c1ccccc1-c1c2ccc(=N)cc-2oc2cc(N)ccc12	112.1*	101.6*	-6.2	30.1*	.
Cc1[nH]n(-c2ccccc2)c(=O)c1/C=N/NC(=O)c1ccc(O)cc1O	-20.7	-11.1	.	36.6*	-0.1
CCOC(=O)c1sc(NC(=O)CN2C(=O)C3CC=CCC3C2=O)nc1C (stereo not given)	-18.2	-13.3	-3.9	8.3	.
Cc1ccc(NC(=O)COC(=O)Cn2nc(C)c([N+](=O)[O-])c2C)c([N+](=O)[O-])c1	-9.7	-12.4	-0.9	34.5	-5.6
COCC(=O)NC1CCN(CC(=O)Nc2ccc(OC)cc2[N+](=O)[O-])CC1	-20.6	-1.5	0.1	41.2*	-2.2
O=C(Nc1ncc([N+](=O)[O-])s1)c1ccc2c(c1)OCO2	-1.5	29.0*	-6.7	59.7	-13.5
Cc1cc(C)n2nc(SCCOc3ccccc3)nc2n1	-22.2	-18.4	5.7	14.0	-3.9
Cc1ccc(C(C)C)c(OCC(=O)NS(=O)(=O)c2ccc(Cl)cc2)c1	-7.5	-12.9	-2.1	59.0*	-15.1
O=C(Nc1ccc(-n2nncc2-c2ccco2)cc1)c1cc2ccccc2oc1=O	-12.7	54.2*	.	10.4	-12.0
COc1cc(C(C)=O)ccc1OCC(=O)Nc1ccc(C)c(S(=O)(=O)N2CCCCCC2)c1	53.4*	32.5*	-5.3	29.0	.
CCc1c(C2(O)CCCCC2)[nH]c2ccc(C(F)(F)F)cc12	35.2	40.1*	-2.0	58.6*	-16.1
Cn1c2ccsc2c2ncn(Cc3ccccc3F)c(=O)c21	25.0	-8.5	-6.2	41.7*	.
Nc1nc(Cl)cc(N2CCC(c3cc(-c4ccc(Cl)cc4Cl)n[nH]3)CC2)n1	1.0	31.5*	-8.0	10.4	-3.5
CN(CC(=O)Nc1ccc(Cl)cc1)C(=O)c1cccc(S(=O)(=O)N2CCN(Cc3ccccc3)CC2)c1	32.2	37.1*	-5.2	35.8	.
O=C(NCCN1CCOCC1)c1cc2c(=O)n3ccccc3nc2n1Cc1ccccc1	-28.4	-12.8	-3.0	21.4	-16.1
CCC(=O)c1ccc(OCC(=O)OCC(=O)N(CCC#N)c2ccc3c(c2)OCCO3)cc1	26.1	44.3*	0.2	2.2	.
CCOC(=O)c1ccc(NC(=O)CCc2nc(-c3ccc(C)cc3)no2)cc1	-0.2	32.8*	-2.1	13.6	-4.3
CN[C@H]1C[C@H]2c3[nH]c4c(-c5ccc6c(c5)OCO6)cccc4c3CCN2C(=O)[C@H]1[C@H](C)O	.	.	-5.8	.	.
Cc1cc(C)cc(N/C(N)=N/c2nc(C)cc(C)n2)c1	20.0	1.0	-1.9	8.5	-1.5
Cc1cc(OCC(=O)NCCCN2CCOCC2)c2c(C)c(C)c(=O)oc2c1	-14.1	-7.9	1.0	38.9	-18.9
O=C1C(Cl)=C(NCCc2ccccc2)C(=O)c2ccccc21	.	.	4.5	.	.
O=[N+]([O-])c1ccc(-c2nc(-c3ccncc3)no2)cc1	-3.6	-18.5	-4.3	63.7*	-13.9
Cc1csc(SCC(=O)N(C)c2c(N)n(Cc3ccccc3)c(=O)[nH]c2=O)n1	-10.7	-3.9	-6.7	1.9	1.6
